According to ChEMBL document CHEMBL3286242, “Design, synthesis and biological evaluation of arylcinnamide hybrid derivatives as novel anticancer agents” (Eur J Med Chem, 2014):
Calls of active or inactive are those of the source. No cut-off for these calls is given here.

Legend:
HeLa = assay: Cytotoxicity against human HeLa cells assessed as growth inhibition after 72 hrs by MTT assay; format: functional, cell-based
HT-29 = assay: Cytotoxicity against human HT-29 cells assessed as growth inhibition after 72 hrs by MTT assay; format: functional, cell-based; conditions: HT-29, 72 h
LoVo = assay: Cytotoxicity against human LoVo cells assessed as growth inhibition after 72 hrs by MTT assay; format: functional, cell-based
CCRF-CEM = assay: Cytotoxicity against human CEM cells assessed as growth inhibition after 72 hrs by MTT assay; format: functional, cell-based
Jurkat = assay: Cytotoxicity against human Jurkat cells assessed as growth inhibition after 72 hrs by MTT assay; format: functional, cell-based
[1] = Cytotoxicity against human SEM cells assessed as growth inhibition after 72 hrs by MTT assay; format: functional, cell-based
MCF7 = assay: Cytotoxicity against human MCF7 cells assessed as growth inhibition after 72 hrs by MTT assay; format: functional, cell-based; conditions: MCF7, 72 h
Tubulin (Bos taurus) = Tubulin (Bos taurus) (UniProt Q6B856+Q862L2+Q862F3); assay: Inhibition of bovine brain tubulin polymerization at 20 uM by turbidimetry
In short: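 Purified bovine brain tubulin (10 μM) preincubated with compound in glutamate buffer at 30 °C, cooled to 0 °C, GTP added, then warmed to 30 °C in cuvettes; assembly followed turbidimetrically; concentrations up to 20 μM.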

[2] = Cytotoxicity against human CEM/VBL100 cells assessed as growth inhibition after 72 hrs by MTT assay; format: functional, cell-based; conditions: CEM/VBL100, 72 h

inhibition (Tubulin (Bos taurus)) | Compound | IC50 (HeLa) [nM] | IC50 (HT-29) [nM] | IC50 (LoVo) [nM] | IC50 (CCRF-CEM) [nM] | IC50 (Jurkat) [nM] | IC50 [1] [nM] | IC50 (MCF7) [nM] | IC50 [2] [nM]
 | COc1cccc(/C=C/C(=O)Nc2cc(OC)c(OC)c(OC)c2)c1 | 16500 | 44100 | 43000 | 23400 | 12500 | 18200 | 27000 | 
 | COc1cc(NC(=O)/C=C/c2cccc(N)c2)cc(OC)c1OC | 53100 | 63100 | 45200 | 40900 | 43300 | 2810 | 55400 | 
inactive | C=C(Br)C(=O)Nc1cccc(/C=C/C(=O)Nc2ccc(OC)cc2)c1 | 790 | 2300 | 550 | 26 | 470 | 70 | 2500 | 
inactive | C=C(Br)C(=O)Nc1cccc(/C=C/C(=O)Nc2cc(OC)c(OC)c(OC)c2)c1 | 880 | 2300 | 140 | 59 | 290 | 18 | 1800 | 
inactive | C=C(Br)C(=O)Nc1cccc(/C=C/C(=O)Nc2ccc(OC)c(OC)c2)c1 | 560 | 1900 | 150 | 21 | 190 | 3 | 2800 | 
 | C=C(Br)C(=O)Nc1cccc(/C=C/C(=O)NCc2ccc(C)cc2)c1 | 1700 | 2700 | 1900 | 550 | 740 | 1300 | 2200 | 
 | C=C(Br)C(=O)Nc1cccc(/C=C/C(=O)Nc2ccc(C)cc2)c1 | 1500 | 1200 | 1500 | 270 | 240 | 190 | 2500 | 
 | C=C(Br)C(=O)Nc1cccc(/C=C/C(=O)Nc2ccc(F)cc2)c1 | 16800 | 36600 | 4800 | 16600 | 6200 | 8400 | 13600 | 
 | C=C(Br)C(=O)Nc1cccc(/C=C/C(=O)Nc2ccc(SC(F)(F)F)cc2)c1 | 19000 | 39800 | 29300 | 15300 | 30100 | 12700 | 30100 | 
 | CC[C@]1(O)C[C@@H]2CN(CCc3c([nH]c4ccccc34)[C@@](C(=O)OC)(c3cc4c(cc3OC)N(C)[C@H]3[C@@](O)(C(=O)OC)[C@H](OC(C)=O)[C@]5(CC)C=CCN6CC[C@]43[C@@H]65)C2)C1 [VINBLASTINE] |  |  |  |  |  |  |  | 21
